Screening results from PubChem.
HCV NS3 hel inh: inhibitors of HCV NS3 helicase, primary screen, biochemical, Cy5 molecular beacon fluorescence; Hepatitis C virus NS3 helicase; NS3 helicase DNA unwinding; inhibition, % at 10.9 µM; 290,000 tested, 0.56% active; AID 1800, 2009;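 active = inhibition above the mean of all tested compounds plus 3 SD, set per campaign, cut at about 35% in these data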;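 also: 0% = DMSO wells and 100% = thioflavine S control wells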
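Material: hepatitis C virus NS3 helicase domain fragment enzyme; measured by: Cy5 fluorescence, 0 and 60 min reads; control set: DMSO and thioflavine S; incubation: 60 min unwinding reaction at 25 °C after ATP addition; read-out basis: % inhibition from 60/0 min fluorescence ratio, DMSO 0%, thioflavine S 100%; repeats: singlicate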
core dimer inh: inhibitors of HCV core protein dimerization, primary screen, biochemical, TR-FRET, high-throughput | TR-FRET GST/Flag-core106 dimerization, 1536-well | inhibition, % at 5 µM | 300,000 tested, 0.33% active | AID 1899, 2009;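 active = inhibition above the mean of all tested compounds plus 3 SD, set per screening campaign, cut at about 45% in these data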
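assay system = GST-tagged and Flag-tagged HCV core protein residues 1-106 | controls = unlabelled core106 and no-GST-core106 wells | incubation = compound-protein-antibody incubation 4 h at 22.5 °C | probe or stimulus = Eu donor and XL665 acceptor anti-tag antibodies | read-out = % inhibition based on acceptor/donor emission ratio | signal = TR-FRET 671 and 617 nm emission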
DNA FID counter-1: compounds displacing fluorescent DNA intercalator, primary screen, artefact control for HCV NS3 helicase inhibitor project, biochemical, FID fluorescence. DNA fluorescent intercalator displacement. inhibition, % at 7.9 µM. 290,000 tested, 0.17% active. AID 1845, 2009;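 also: 0% = vehicle and 100% = reference compound; higher means more ethidium bromide displaced from hairpin DNA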
GRK2 aptamer HTS: compounds blocking aptamer binding on GRK2 – biochemical, human GRK2, bead flow cytometry, HTS, primary screen | FAM-aptamer displacement from GRK2 | AID 488847, 2010 | inhibition of aptamer binding, % at 10 µM | 330,000 tested, 0.59% active | Beta-adrenergic receptor kinase 1 (Homo sapiens), P25098;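 active = inhibition of aptamer binding above 40%, roughly 3 SD of noise, on plates passing a quality check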;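 also: median bead fluorescence of bound FAM aptamer so fluorescent compounds give negative values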
GPR7 antag: GPR7 receptor antagonists, primary screen, cell-based, fluorescence, single concentration. GPR7-expressing cells, fluorescence antagonist assay. inhibition, % at 4.4 µM. 290,000 tested, 1.1% active; in the data active = inhibition above about 16%, passing the limit was not always enough;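 also: cells stimulated with the agonist NPW; 0% = agonist with vehicle and 100% = vehicle without agonist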
Target sequence (P48145 whole entry, looked up): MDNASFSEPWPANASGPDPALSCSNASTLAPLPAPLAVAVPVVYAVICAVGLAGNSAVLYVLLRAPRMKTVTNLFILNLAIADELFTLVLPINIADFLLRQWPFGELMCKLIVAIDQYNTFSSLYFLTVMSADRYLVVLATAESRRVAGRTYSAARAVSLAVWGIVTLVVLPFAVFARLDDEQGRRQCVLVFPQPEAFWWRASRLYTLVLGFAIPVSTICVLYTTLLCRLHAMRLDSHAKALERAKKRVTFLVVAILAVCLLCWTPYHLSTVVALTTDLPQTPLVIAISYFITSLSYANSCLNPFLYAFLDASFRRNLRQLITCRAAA
DAGLB inh: DAGLB lipase inhibitors, primary screen, biochemical, fluorescence, HTS; Diacylglycerol lipase-beta (Homo sapiens), Q8NCG7; HEK293T DAGLB membrane lysate, EnzChek fluorogenic substrate; inhibition, % at 5.17 µM; AID 504411, 2011; 340,000 tested, 0.059% active; in the data active = inhibition above about 34%;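 also: 0% = enzyme with vehicle and 100% = wells lacking enzyme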
NS3 helicase cf: HCV NS3 helicase inhibitors, retest, confirmation, biochemical, Cy5 molecular beacon fluorescence, triplicate. shares compounds with HCV NS3 hel inh. NS3 helicase DNA unwinding. inhibition, % at 10.9 µM. 1,600 tested, 31% active. AID 1943, 2009;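 active = inhibition above the mean of all tested compounds plus 3 SD, cutoff set per campaign, cut at about 36% in these data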
DNA FID counter-2: compounds displacing fluorescent DNA intercalator, artefact control for HCV NS3 helicase inhibitor project, biochemical, FID fluorescence, triplicate. 1,600 tested, 4% active. AID 1945, 2009. shares compounds with HCV NS3 hel inh. DNA fluorescent intercalator displacement. inhibition, % at 7.9 µM;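 also: 0% = vehicle and 100% = reference compound; higher means more displacement of ethidium bromide from the DNA hairpin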
FID counter DR: compounds displacing fluorescent intercalator from DNA, dose response, counter-screen for HCV NS3 helicase inhibitor project, biochemical, fluorescence. shares compounds with HCV NS3 hel inh. fluorescent intercalator displacement from DNA. IC50, µM. 120 tested, under 10 active. AID 2172, 2009; call rule not given here
Starred values were filed as active, the others as inactive; i = inactive; . = no result shown. Sampled rows, rich in hits. Any-hit rate of the full collection: about 2.2%. Rule as the data show it, unless noted: active = inhibition above about 37%; inactive = the rest.

SMILES | HCV NS3 hel inh | core dimer inh | DNA FID counter-1 | GRK2 aptamer HTS | GPR7 antag | DAGLB inh | NS3 helicase cf | DNA FID counter-2 | others
O=C(COC(=O)/C=C/c1ccccc1)NC1CCCCCC1 | . | . | . | . | . | -2 | . | .
CCCCOc1ccccc1C(=O)NNC(=S)NC(=O)c1ccccc1[N+](=O)[O-] | 40* | 0 | -17 | 0 | -3 | 2 | 51* | -3 | FID counter DR=>79
O=C(COc1ccccc1)Nc1nnc(-c2ccc(F)cc2)o1 | 60* | -23 | -17 | 0 | -19 | 0 | -20 | -15
COc1cc(NC(=O)C2CC(c3c(F)cccc3Cl)=NO2)cc(OC)c1OC (stereo unspecified) | -3 | 12 | -33 | 0 | -1 | -7 | . | .
CCOC(=O)c1cnc2c(ccc3ccccc32)c1NCCO | 0 | -4 | -5 | 0 | 5 | -2 | . | .
COc1ccc(CC(=O)N(Cc2ccccc2)C(C)C)cc1 | -5 | -6 | -27 | 2 | -2 | -3 | . | .
Cc1ccc(-c2csc(N/N=C/c3ccco3)n2)c(C)c1 | 40* | 2 | -4 | 0 | -15 | 1 | -10 | 10
O=C(CN1C2=NCCCN2c2ccccc21)c1ccc(Cl)cc1Cl | -67 | -10 | 17 | 0 | 14 | -3 | . | .
Cc1ccc(S(=O)(=O)NNC(=O)c2ccc(NC(=O)C3CC3)cc2)cc1 | 2 | . | -23 | 4 | -3 | -1 | . | .
CC1(C)Oc2ccc3ccc(=O)oc3c2/C(=C/NNC(N)=S)C1=O | 51* | -23 | -13 | 1 | 6 | 2 | -17 | -8
O=[N+]([O-])c1ccc(N2CCN(S(=O)(=O)c3ccc4ccccc4c3)CC2)cc1NCC1CCCO1 (stereo unspecified) | 53* | 25 | 1 | 7 | -6 | 1 | 6 | -7
CC(C)c1ccc(OCC(=O)N(Cc2ccco2)C2CCS(=O)(=O)C2)cc1 (stereo unspecified) | 48* | -6 | -41 | 0 | 13 | -4 | -15 | -29
CCOC(=O)N1CCN(C(=O)CN(Cc2ccccc2)S(C)(=O)=O)CC1 | 8 | 5 | -16 | 3 | -16 | -1 | . | .
O=C(CSc1nnc(-c2ccco2)n1Cc1ccccc1)c1ccc(F)cc1 | 39* | 4 | -35 | 4 | -4 | -2 | 74* | -2
O=C(OCc1cc(=O)n2c(n1)sc1ccccc12)c1ccc(O)cc1O | 36* | 42 | -3 | 1 | -3 | -3 | 30 | 1
O=C(N1CCCCC1)C1(S(=O)(=O)c2ccccc2)CC=CC1 | -21 | 1 | -15 | 0 | -2 | 1 | . | .
CCN(CC)C(=O)C1=C(C)N(CCCOC)C(=O)C(CC(=O)NCc2cccs2)C1 (stereo unspecified) | . | . | . | . | . | -4 | . | .
CCN(CC(=O)NC1CCS(=O)(=O)C1)S(=O)(=O)c1ccc(Br)cc1 (stereo unspecified) | . | . | . | 0 | . | 0 | . | .
COc1cc(C(c2c(C(=O)O)[nH]c3ccccc23)c2c(C(=O)O)[nH]c3ccccc23)ccc1OCc1ccccc1 | 37* | 36 | -5 | 3 | 12 | 17 | 17 | 25
O=C1NC(=O)/C(=C\c2ccccc2Oc2ccc(F)c(F)c2)S1 | 55* | 18 | -9 | 0 | -8 | 15 | 26 | -1
COc1ccccc1-c1ccc(/C=C2\C=CC(=O)O2)o1 | 37* | 23 | -15 | 0 | -5 | . | -5 | -3
COc1ccc(-c2csc(/C(C#N)=C\c3ccc(O)c([N+](=O)[O-])c3)n2)cc1OC | 21 | 1 | 1 | 1 | -7 | 12 | . | .
COc1cccc(-c2ccc3nnc(SCC(=O)Nc4ccc(NC(C)=O)cc4)n3n2)c1 | . | 2 | . | 2 | . | 2 | . | .
O=C(NN=C1CCCCC1)c1ccccc1OCc1ccc(F)cc1 | 0 | 2 | -14 | 0 | 6 | 1 | . | .
O=C(COc1ccc(-c2ccccc2)cc1)N/N=C/c1cc(O)ccc1Br | 37* | 9 | -17 | 2 | -11 | -10 | -2 | -19
SMILES | HCV NS3 hel inh | core dimer inh | DNA FID counter-1 | GRK2 aptamer HTS | GPR7 antag | DAGLB inh | NS3 helicase cf | DNA FID counter-2 | others
CCN(CC)c1ccc(C=Nc2ccc(N(C)C)cc2)c(O)c1 | 37* | -26 | -3 | 0 | 12 | 8 | 3 | 5
Cc1cc(N2C(=O)C(O)=C(C(=O)c3ccc(C)o3)C2c2cccc(Oc3ccccc3)c2)no1 (stereo unspecified) | 63* | 8 | -41 | 11 | -7 | 14 | 173* | -22 | FID counter DR=>79
CCCOc1ccc(/C(O)=C2/C(=O)C(=O)N(c3ccccn3)C2c2ccc(OC)cc2)cc1C (stereo unspecified) | 69* | 22 | -48 | 3 | 13 | 18 | 91* | -44 | FID counter DR=>79
CCOC(=O)C1(Cc2cccc(Cl)c2)CCCN(C(=O)CCN2CCCC2=O)C1 (stereo unspecified) | 65* | -7 | -38 | 0 | -2 | 0 | -12 | -38
CC[C@H](C)[C@@H]1NC(=O)c2cc([N+](=O)[O-])cc(I)c2NCC[C@@H](C(N)=O)NC(=O)[C@H](CCCN=C(N)N)NC1=O | -17 | -8 | 12 | 0 | -10 | . | . | .
CC1(S(=O)(=O)O)CC(=O)c2ccccc2C1=O (stereo unspecified) | -8 | -41 | -3 | 2 | -8 | 0 | . | .
CCN1C(=O)[C@H]2[C@@H](c3ccc(C(F)(F)F)cc3)N[C@]3(CCCN(Cc4ccc(F)cc4)C3=O)[C@H]2C1=O | . | . | . | . | . | 4 | . | .
N#CC1=C(N)SC(N)=C(C#N)C1CCC1CCCCC1 | 53* | 13 | -5 | 0 | -6 | . | 5 | 24
Cc1cccc(OCC(=O)N(Cc2ccccc2)c2c(N)n(Cc3ccccc3)c(=O)[nH]c2=O)c1 | . | . | . | 3 | . | 3 | . | .
COc1ccccc1CN1CC(C(=O)N(C)CCc2ccccn2)CCC1=O (stereo unspecified) | . | . | . | . | . | 0 | . | .
CCOc1ccc(OCCCCN(C)C)cc1 | 49* | -2 | 14 | 3 | 9 | 1 | -7 | 15
CCS(=O)(=O)C1=NN2C(=N)/C(=C\c3ccc(OCCOc4cccc(OC)c4)c(OC)c3)C(=O)N=C2S1 | 46* | 33 | 6 | 0 | 20 | 6 | 63* | 13
Cc1nc2c(C(=O)NCc3ccccc3Cl)c[nH]n2c(=O)c1Cl | 56* | 12 | -5 | 0 | 24 | 12 | 46* | 6
